Many of the other results were omitted from the sample, so hits are more common in it than they were.
RORA inh – RORA (human) inhibition; P35398; CHO-K1 Gal4-RORA LBD luciferase reporter, luminescence; inhibition, % at 10 µM; actives 0.43% (n = 65,000); AID 561;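 active = inhibition above the mean of all tested compounds plus 3 SD, cut at about 52% in these data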
Target sequence (P35398 whole entry, looked up, the tested form may be a part): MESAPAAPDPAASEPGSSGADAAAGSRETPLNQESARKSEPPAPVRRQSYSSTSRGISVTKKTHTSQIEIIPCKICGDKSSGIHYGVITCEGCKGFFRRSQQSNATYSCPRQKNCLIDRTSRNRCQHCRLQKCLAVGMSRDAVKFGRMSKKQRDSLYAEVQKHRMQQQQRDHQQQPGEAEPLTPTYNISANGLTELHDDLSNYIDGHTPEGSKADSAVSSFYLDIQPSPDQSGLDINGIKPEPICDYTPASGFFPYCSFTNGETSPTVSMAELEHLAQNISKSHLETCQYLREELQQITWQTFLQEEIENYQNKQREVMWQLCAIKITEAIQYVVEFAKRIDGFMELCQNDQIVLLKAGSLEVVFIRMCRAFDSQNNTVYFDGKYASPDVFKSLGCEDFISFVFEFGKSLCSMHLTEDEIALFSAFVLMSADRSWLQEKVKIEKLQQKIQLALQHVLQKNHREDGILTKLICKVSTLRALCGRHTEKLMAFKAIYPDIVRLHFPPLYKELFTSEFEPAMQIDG
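System: transiently transfected CHO-K1 cells, Gal4-DBD/human RORA-LBD fusion plus 5xGal4-luciferase reporter. Doses: one dose of 10 µM final. Timing: 20 h compound treatment, 37 °C. Measured by: luminescence. Evaluation: % inhibition of basal luciferase versus +RORA/-RORA DMSO controls. Benchmarks: mock-transfected cells as 100%, +RORA DMSO cells as 0%. Replicates: single test per compound.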
Of the large screens only hits and unclear results are named; the others gave an inactive call.

COc1ccc(-c2nnc(SCC(=O)NC(C)C)n2CC2CCCO2)cc1OC (stereo not given)	none
CC(C)(C)NC(=O)Cn1c(SCC(=O)NC2CCCCC2)nc2ccccc21	none
Cc1cc(C(F)F)n2nc(C(=O)Nc3ccccc3Br)nc2n1	none
CC(=O)C(C)Oc1ccc2c3c(c(=O)oc2c1C)CCCC3 (stereo not given)	none
O=C(Nc1ccccc1)Nc1cccc2cccnc12	none
COc1ccc2[nH]c(=O)c3c(c2c1)OC(C)(C)C=C3	RORA inh 58
O=C(C1CCCN(S(=O)(=O)c2ccccc2)C1)N1CCCc2ccccc21 (stereo not given)	none
COc1ccc(CCNc2c(C)c(C)nc3ncnn23)cc1	RORA inh 78
O=C(CSCCO)Nc1cc(C(F)(F)F)ccc1Cl	none
CC(=O)N1CCN(c2ccc(Nc3nc(C)nc4c3oc3ccccc34)cc2)CC1	none
COc1cccc(NC(=O)CNC(C)CCC(C)C)c1 (stereo not given)	none
Cc1cc(C)c(C)c(S(=O)(=O)NCc2cccnc2)c1C	none
Fc1ccc(-c2nnc(-c3ccc(Cl)cc3)o2)cc1	none
COc1cccc(NC(=O)CSc2nnc(-c3cc(C)n(-c4ccccc4)c3C)o2)c1	RORA inh 71
CCOC(=O)N1CCC(=C2c3ccc(Cl)cc3CCc3cccnc32)CC1	none
CCOc1cc(N2CCOCC2)c(OCC)cc1NS(=O)(=O)c1ccc(Cl)s1	none
Cc1ccc(S(=O)(=O)N2CCC(C(=O)N3CCC(C(=O)NCc4cccnc4)CC3)CC2)cc1	none
O=C(CCCn1c(SCC(=O)NC2CCCC2)nc2ccccc2c1=O)NCC1CCCO1 (stereo not given)	none
CCN(C1CCCCC1)S(=O)(=O)c1ccc(S(=O)(=O)NCc2ccncc2)cc1	RORA inh 69
COc1ccc2[nH]c(C)c(CN3CCC(C)CC3)c(=O)c2c1	none
O=S(=O)(NCc1ccc(Cl)cc1)c1cnc[nH]1	none
CC(Sc1ccc2ccccc2n1)C(=O)O (stereo not given)	none
COCCn1nnnc1C(c1ccc(OC)cc1)N1CCN(c2ccccc2F)CC1 (stereo not given)	none
O=S1(=O)Nc2c(ccc3cccnc23)-c2ccccc21	RORA inh 74
COC(=O)CCC(=O)N1CCc2cc(S(=O)(=O)N3CCc4ccccc43)ccc21	none
N#Cc1cc2cc3c(cc2nc1SCC(=O)OC1CCCCC1)OCO3	none
COc1ccc2oc(=O)c(C(=O)N3CCc4ccccc43)cc2c1	none
Cc1cc(C(=O)CN2C(=O)c3ccccc3S2(=O)=O)c(C)n1CC1CCCO1 (stereo not given)	RORA inh 62
COC(=O)C1=C(CN2CCCc3ccccc32)NC(=O)NC1c1ccc(F)cc1 (stereo not given)	RORA inh 78
Cc1cccc2cc(CN(Cc3ccco3)C(=O)NC3CCCCC3)c(=O)[nH]c12	none
COc1ccccc1-c1cc(C(F)(F)F)nc(S(=O)(=O)CCCC(=O)NC(C)C)n1	RORA inh 57
Cc1cc(-n2c(C)cc(C(=O)CSc3ncnc4ccccc34)c2C)no1	RORA inh 64
O=C(O)c1ccccc1C(=O)Nc1ccccn1	none
CS(=O)(=O)N(CC(=O)O)c1cc(Cl)cc(Cl)c1	none
COc1ccc(S(=O)(=O)CCC(=O)NC2CCCCC2)cc1	none
COC(=O)c1sc(NC(=O)c2ccoc2C)nc1C	none
COc1ccccc1CNC(=O)C(C)NS(=O)(=O)c1ccc(C)cc1 (stereo not given)	none
CC1Cc2nc(SCC(=O)OCc3ccccc3)n(C)c(=O)c2S1 (stereo not given)	none
O=C(OCc1nnc(-c2ccccc2)o1)c1ccc(S(=O)(=O)NCc2ccco2)cc1	none
O=C(C1CC1)N1CCN=C1SCc1ccccc1Cl	none
Cc1cc(Nc2ccc(C)c(C)c2)n2nc(C)nc2n1	none
O=C(Nc1ccccc1)NC1(C(=O)N2CCN(c3ncccn3)CC2)CCCCC1	none
COc1cccc(NC(=O)Cn2c(SCC(=O)N3CCOCC3)nc3ccccc32)c1	none
O=C(Nc1nc(-c2ccccc2)cs1)c1cccs1	none
CCCCNc1cc(C)nc(NCc2ccccc2)n1	RORA inh 57
Cc1noc(C)c1C(=O)OCC(=O)c1cc(C)n(Cc2ccccc2Cl)c1C	none
CCOCCCNCC(=O)N1CCN(S(=O)(=O)c2ccc(C)cc2)CC1	none
CC(C)(C)c1ccc(C(=O)N2CCC(C(=O)NCc3ccncc3)CC2)cc1	none
O=C1CCn2nc(-c3ccc(Cl)cc3)cc2N1	none
CC1(C)Cc2ccccc2-c2nnc(SCC(=O)N3CCc4ccccc43)n21	none
COc1ccccc1-c1cc(C(F)(F)F)nc(S(=O)(=O)CCCC(=O)Nc2cc(C)on2)n1	RORA inh 70
O=C(Nc1nc(-c2nc3ccccc3s2)cs1)C1CC1	none
O=C(Nc1ccccc1C(=O)N1CCOCC1)c1ccncc1	none
COC(=O)C(O)(NC(=O)NC(C)=O)C(F)(F)F (stereo not given)	none
Cc1nc(NC(C)c2ccccc2)c2oc3ccccc3c2n1 (stereo not given)	RORA inh 58
Cc1nn(-c2nc3ccccc3s2)c(C)c1Oc1ccccc1O	none
CCOC(=O)C1=C(C)NC(=O)NC1c1ccc(NC(C)=O)cc1 (stereo not given)	none
Cc1cc(C)n2nc(SCC(=O)c3cc(C)n(-c4cc(C)on4)c3C)nc2n1	RORA inh 55
CC(=O)NS(=O)(=O)c1ccc(NC(=O)CCC2CCCC2)cc1	none
CCOc1ccccc1N(CC(=O)Nc1ccc(C)cc1)S(C)(=O)=O	none
COC(=O)CCC(=O)Nc1cccc(Br)c1	none
CCn1nnc(-c2ccccc2NC(=O)C(F)(F)F)n1	none
COc1ccc2nc(NCc3ccccc3)[nH]c2c1	none
CCOC(=O)Cc1csc(NC(=O)CCS(=O)(=O)Cc2ccccc2)n1	none
CC1CCCCC1NS(=O)(=O)c1ccc(S(=O)(=O)NCc2ccncc2)cc1 (stereo not given)	RORA inh 69
CCc1ccc(NC2=NC(C(=O)NC3CCCCC3)CC(=O)N2)cc1 (stereo not given)	none
CC1CCCCN1C(=O)C1CC(c2ccc(F)cc2)=NO1 (stereo not given)	none
